Laboratory results reported in ChEMBL document CHEMBL1687761 (2010).

Columns and labels:
Format in all cases: functional
Escherichia coli [1] = assay: Antimicrobial activity against Escherichia coli XL1-Blue harboring pLBII-VIM-2 plasmid expressing VIM-2 W87A mutant beta-lactamase by broth microdilution method
Procedure, shortened: (§1)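 Isogenic E. coli XL-1 strains carried pLBII-VIM-2 encoding wild-type or mutant VIM-2, or the empty pBC-SK vector. β-Lactam MICs were determined by CLSI broth microdilution in cation-adjusted Mueller-Hinton broth.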

Escherichia coli [2] = assay: Antimicrobial activity against Escherichia coli XL1-Blue harboring pLBII-VIM-2 plasmid expressing VIM-2 beta-lactamase by broth microdilution method; procedure, shortened: as §1
Escherichia coli [3] = assay: Antimicrobial activity against Escherichia coli XL1-Blue harboring pLBII-VIM-2 plasmid expressing VIM-2 A64W mutant beta-lactamase by broth microdilution method; procedure, shortened: as §1
Escherichia coli [4] = assay: Antimicrobial activity against Escherichia coli XL1-Blue harboring pBC-SK plasmid by broth microdilution method; procedure, shortened: as §1
Escherichia coli [5] = assay: Antimicrobial activity against Escherichia coli XL1-Blue harboring pLBII-VIM-2 plasmid expressing VIM-2 W87F mutant beta-lactamase by broth microdilution method; procedure, shortened: as §1
Escherichia coli [6] = assay: Antimicrobial activity against Escherichia coli XL1-Blue VIM-2 W87Q mutant beta-lactamase by broth microdilution method
Escherichia coli [7] = assay: Antimicrobial activity against Escherichia coli XL1-Blue VIM-2 W87F mutant beta-lactamase by broth microdilution method
Escherichia coli [8] = assay: Antimicrobial activity against Escherichia coli XL1-Blue VIM-2 W87N mutant beta-lactamase by broth microdilution method
Escherichia coli [9] = assay: Antimicrobial activity against Escherichia coli XL1-Blue VIM-2 F61A mutant beta-lactamase by broth microdilution method
Escherichia coli [10] = assay: Antimicrobial activity against Escherichia coli XL1-Blue VIM-2 F61N mutant beta-lactamase by broth microdilution method
Escherichia coli [11] = assay: Antimicrobial activity against Escherichia coli XL1-Blue VIM-2 W87P mutant beta-lactamase by broth microdilution method
Escherichia coli [12] = assay: Antimicrobial activity against Escherichia coli XL1-Blue VIM-2 W87R mutant beta-lactamase by broth microdilution method
Escherichia coli [13] = assay: Antimicrobial activity against Escherichia coli XL1-Blue VIM-2 W87Y mutant beta-lactamase by broth microdilution method
Escherichia coli [14] = assay: Antimicrobial activity against Escherichia coli XL1-Blue VIM-2 W87I mutant beta-lactamase by broth microdilution method
Escherichia coli [15] = assay: Antimicrobial activity against Escherichia coli XL1-Blue VIM-2 F61Y mutant beta-lactamase by broth microdilution method
Escherichia coli [16] = assay: Antimicrobial activity against Escherichia coli XL1-Blue VIM-2 W87K mutant beta-lactamase by broth microdilution method
Escherichia coli [17] = assay: Antimicrobial activity against Escherichia coli XL1-Blue VIM-2 W87G mutant beta-lactamase by broth microdilution method
Escherichia coli [18] = assay: Antimicrobial activity against Escherichia coli XL1-Blue VIM-2 F61R mutant beta-lactamase by broth microdilution method
Escherichia coli [19] = assay: Antimicrobial activity against Escherichia coli XL1-Blue VIM-2 W87V mutant beta-lactamase by broth microdilution method
Escherichia coli [20] = assay: Antimicrobial activity against Escherichia coli XL1-Blue VIM-2 F61L mutant beta-lactamase by broth microdilution method
Escherichia coli [21] = assay: Antimicrobial activity against Escherichia coli XL1-Blue VIM-2 F61T mutant beta-lactamase by broth microdilution method
Escherichia coli [22] = assay: Antimicrobial activity against Escherichia coli XL1-Blue VIM-2 W87T mutant beta-lactamase by broth microdilution method
Escherichia coli [23] = assay: Antimicrobial activity against Escherichia coli XL1-Blue VIM-2 F61H mutant beta-lactamase by broth microdilution method
Escherichia coli [24] = assay: Antimicrobial activity against Escherichia coli XL1-Blue VIM-2 F61P mutant beta-lactamase by broth microdilution method
Escherichia coli [25] = assay: Antimicrobial activity against Escherichia coli XL1-Blue VIM-2 W87L mutant beta-lactamase by broth microdilution method
Escherichia coli [26] = assay: Antimicrobial activity against Escherichia coli XL1-Blue VIM-2 F61S mutant beta-lactamase by broth microdilution method
Escherichia coli [27] = assay: Antimicrobial activity against Escherichia coli XL1-Blue VIM-2 F61V mutant beta-lactamase by broth microdilution method
Escherichia coli [28] = assay: Antimicrobial activity against Escherichia coli XL1-Blue VIM-2 F61I mutant beta-lactamase by broth microdilution method
Escherichia coli [29] = assay: Antimicrobial activity against Escherichia coli XL1-Blue VIM-2 W87S mutant beta-lactamase by broth microdilution method
Escherichia coli [30] = assay: Antimicrobial activity against Escherichia coli XL1-Blue VIM-2 W87M mutant beta-lactamase by broth microdilution method
Escherichia coli [31] = assay: Antimicrobial activity against Escherichia coli XL1-Blue VIM-2 F61G mutant beta-lactamase by broth microdilution method
Escherichia coli [32] = assay: Antimicrobial activity against Escherichia coli XL1-Blue VIM-2 F61K mutant beta-lactamase by broth microdilution method
Escherichia coli [33] = assay: Antimicrobial activity against Escherichia coli XL1-Blue VIM-2 W87A mutant beta-lactamase by broth microdilution method
Escherichia coli [34] = assay: Antimicrobial activity against Escherichia coli XL1-Blue VIM-2 F61C mutant beta-lactamase by broth microdilution method
Escherichia coli [35] = assay: Antimicrobial activity against Escherichia coli XL1-Blue VIM-2 F61W mutant beta-lactamase by broth microdilution method

Measured: MIC

CO/N=C(\C(=O)N[C@@H]1C(=O)N2C(C(=O)[O-])=C(C[N+]3(C)CCCC3)CS[C@H]12)c1csc(N)n1
0.12 µg/mL: Escherichia coli [1]
0.5 µg/mL: Escherichia coli [2] | Escherichia coli [3]

CO/N=C(\C(=O)N[C@@H]1C(=O)N2C(C(=O)O)=C(COC(C)=O)CS[C@H]12)c1csc(N)n1 [CEFOTAXIME]
> 32 µg/mL: Escherichia coli [2] | Escherichia coli [3]
0.12 µg/mL: Escherichia coli [1] | Escherichia coli [4] | Escherichia coli [5]

C[C@@H](O)[C@H]1C(=O)N2C(C(=O)O)=C(SCCNC=N)C[C@H]12 [IMIPENEM ANHYDROUS]
0.12 µg/mL: Escherichia coli [1]
1 µg/mL: Escherichia coli [2] | Escherichia coli [3]

CCN1CCN(C(=O)N[C@@H](C(=O)N[C@@H]2C(=O)N3[C@@H]2SC(C)(C)[C@@H]3C(=O)O)c2ccccc2)C(=O)C1=O [PIPERACILLIN]
0.5 µg/mL: Escherichia coli [1] | Escherichia coli [4] | Escherichia coli [5]
8 µg/mL: Escherichia coli [2] | Escherichia coli [3]

CC(C)(O/N=C(\C(=O)N[C@@H]1C(=O)N2C(C(=O)[O-])=C(C[n+]3ccccc3)CS[C@H]12)c1csc(N)n1)C(=O)O [CEFTAZIDIME]
0.12 µg/mL: Escherichia coli [1] | Escherichia coli [4] | Escherichia coli [5]
2 µg/mL: Escherichia coli [2] | Escherichia coli [3]

CC1(C)S[C@@H]2[C@H](NC(=O)[C@H](N)c3ccccc3)C(=O)N2[C@H]1C(=O)O [AMPICILLIN]
64 µg/mL: Escherichia coli [2] | Escherichia coli [3]
8 µg/mL: Escherichia coli [18] | Escherichia coli [24] | Escherichia coli [26] | Escherichia coli [5] | Escherichia coli [34]
≥ 32 µg/mL: Escherichia coli [9] | Escherichia coli [10] | Escherichia coli [15] | Escherichia coli [20] | Escherichia coli [21] | Escherichia coli [23] | Escherichia coli [27] | Escherichia coli [28] | Escherichia coli [31] | Escherichia coli [32] | Escherichia coli [35]
not listed: Escherichia coli [1] | Escherichia coli [4]
≤ 4 µg/mL: all other assays above

CO[C@@]1(NC(=O)Cc2cccs2)C(=O)N2C(C(=O)O)=C(COC(N)=O)CS[C@@H]21 [CEFOXITIN]
8 µg/mL: Escherichia coli [1] | Escherichia coli [4] | Escherichia coli [5]
128 µg/mL: Escherichia coli [2] | Escherichia coli [3]

CO/N=C(\C(=O)N[C@@H]1C(=O)N2C(C(=O)O)=C(CSc3nc(=O)c(O)nn3C)CS[C@H]12)c1csc(N)n1 [CEFTRIAXONE]
4 µg/mL: Escherichia coli [2] | Escherichia coli [3]
0.12 µg/mL: Escherichia coli [1] | Escherichia coli [4] | Escherichia coli [5]

CO/N=C(\C(=O)N[C@@H]1C(=O)N2C(C(=O)O)=C(COC(N)=O)CS[C@H]12)c1ccco1 [CEFUROXIME]
256 µg/mL: Escherichia coli [2] | Escherichia coli [3]
8 µg/mL: Escherichia coli [1] | Escherichia coli [4] | Escherichia coli [5]

C[C@@H](O)[C@H]1C(=O)N2C(C(=O)O)=C(S[C@@H]3CN[C@H](C(=O)Nc4cccc(C(=O)O)c4)C3)[C@H](C)[C@H]12
≤ 0.03 µg/mL: Escherichia coli [1] | Escherichia coli [4] | Escherichia coli [5]
0.5 µg/mL: Escherichia coli [2] | Escherichia coli [3]

C[C@@H](O)[C@H]1C(=O)N2C(C(=O)O)=C(S[C@@H]3CN[C@H](C(=O)N(C)C)C3)[C@H](C)[C@H]12 [MEROPENEM]
≤ 0.03 µg/mL: Escherichia coli [1] | Escherichia coli [4] | Escherichia coli [5]
0.5 µg/mL: Escherichia coli [2] | Escherichia coli [3]

CC(=O)OCC1=C(C(=O)O)N2C(=O)[C@@H](NC(=O)Cc3cccs3)[C@H]2SC1 [CEPHALOTHIN]
256 µg/mL: Escherichia coli [2] | Escherichia coli [3]
16 µg/mL: Escherichia coli [1] | Escherichia coli [4]

C[C@H]1[C@H](NC(=O)/C(=N\OC(C)(C)C(=O)O)c2csc(N)n2)C(=O)N1S(=O)(=O)O [AZTREONAM]
0.12 µg/mL: Escherichia coli [1] | Escherichia coli [2] | Escherichia coli [3]
